Reference: PMC8346222 (Science Advances, 2021)
Converted amounts (≈) assume the structure as drawn.

What was measured:
Test in all cases: Minimum inhibitory concentration, broth microdilution
Assay type in all cases: cell-based
[1] = system: Klebsiella pneumoniae NR-41920; conditions: NR41920, read-out: Minimum inhibitory concentration
Method in brief: (§1)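 Broth microdilution per CLSI: test agents serially diluted across plates. Inoculum set to 0.5 McFarland, diluted in cation-adjusted Mueller Hinton broth to ~5 × 10^5 CFU/ml, then incubated aerobically at 37°C for 16 to 18 h. Gentamicin and imipenem were run as control antibiotics.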

[2] = system: Escherichia coli ATCC 2469; conditions: ATCC2469, read-out: Minimum inhibitory concentration
Method in brief: as §1

[3] = system: Escherichia coli ATCC 2452; conditions: ATCC2452, read-out: Minimum inhibitory concentration
Method in brief: as §1

[4] = system: Pseudomonas aeruginosa NR-50573; conditions: NR50573, read-out: Minimum inhibitory concentration
Method in brief: as §1

MIC [1]	MIC [2]	MIC [3]	MIC [4]	SMILES
64 mg/L (≈ 134 µM)	> 64 mg/L	> 64 mg/L	1 mg/L (≈ 2.09 µM)	CNC(C)C1CCC(N)C(OC2C(N)CC(N)C(OC3OCC(C)(O)C(NC)C3O)C2O)O1 (centres unmarked) [Gentamicin]
8 mg/L (≈ 26.7 µM)	16 mg/L (≈ 53.4 µM)	16 mg/L (≈ 53.4 µM)	1 mg/L (≈ 3.34 µM)	C[C@@H](O)[C@H]1C(=O)N2C(C(=O)O)=C(SCCN=CN)C[C@H]12 [Imipenem]
